Data from ChEMBL document CHEMBL3352678, “Synthesis and acetylcholinesterase inhibitory activity of Mannich base derivatives flavokawain B” (Bioorg Med Chem Lett, 2014).
pIC50, pKi: −log10 of the molar value.

How the values were obtained:
Acetylcholinesterase [1] = biological target: T1, Acetylcholinesterase (Rattus norvegicus, UniProt P37136); assay: Inhibition of Sprague-Dawley rat brain AChE using acetylthiocholin iodide as substrate preincubated for 25 mins by Ellman's/UV-vis spectroscopy analysis
T1 sequence (P37136 whole entry): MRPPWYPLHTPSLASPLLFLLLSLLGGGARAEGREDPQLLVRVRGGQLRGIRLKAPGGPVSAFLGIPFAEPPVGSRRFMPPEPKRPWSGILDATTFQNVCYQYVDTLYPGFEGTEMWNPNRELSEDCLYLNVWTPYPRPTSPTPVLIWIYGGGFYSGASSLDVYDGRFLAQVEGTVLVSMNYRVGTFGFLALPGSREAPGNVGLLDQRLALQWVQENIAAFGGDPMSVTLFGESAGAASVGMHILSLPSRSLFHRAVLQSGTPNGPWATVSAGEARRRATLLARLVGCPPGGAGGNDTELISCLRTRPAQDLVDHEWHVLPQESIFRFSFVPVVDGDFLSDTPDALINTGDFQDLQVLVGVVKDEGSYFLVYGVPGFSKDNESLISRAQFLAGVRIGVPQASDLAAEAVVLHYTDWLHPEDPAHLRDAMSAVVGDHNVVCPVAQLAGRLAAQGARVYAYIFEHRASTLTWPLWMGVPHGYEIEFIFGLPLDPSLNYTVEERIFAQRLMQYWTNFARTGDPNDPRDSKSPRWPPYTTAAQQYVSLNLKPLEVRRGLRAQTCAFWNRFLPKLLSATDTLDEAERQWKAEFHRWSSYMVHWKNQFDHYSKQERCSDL
Summary of the method: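 Modified Ellman's method. Inhibition ratio was calculated from absorbance of the AChE-catalysed reaction product. IC50 was taken as the concentration causing 50% loss of enzyme activity.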

[2] = Octanol-buffer partition coefficient, log p of the compound at pH 7.4 for 24 hrs by shake flask method; format: physicochemical
Summary of the method: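 Partitioning between n-octanol and buffer at pH 7.4 by the classical shake-flask method. Compound in each phase quantified by reverse-phase HPLC. log P calculated from the phase distribution.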

Acetylcholinesterase [3] = biological target: T1, Acetylcholinesterase; assay: Inhibition of Sprague-Dawley rat brain AChE by Michaelis-Menten equation
Summary of the method: (§1)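 Kinetic analysis: Km and vmax were determined at several inhibitor concentrations. Ki for the free enzyme came from a linear replot of slope against inhibitor concentration. Ki′ for the enzyme–substrate complex came from a linear replot of intercept against inhibitor concentration.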

Acetylcholinesterase [4] = biological target: T1, Acetylcholinesterase; assay: Inhibition of Sprague-Dawley rat brain AChE using acetylthiocholin iodide as substrate by Michaelis-Menten equation; summary of the method: as §1

With `CCCN(CCC)Cc1c(OC)cc(OC)c(C(=O)/C=C/c2ccccc2)c1O` the pIC50 (Acetylcholinesterase [1]) was 4.26 and the logD at 24 h [2] was 1.77.
Work on `COc1cc(OC)c(C(=O)/C=C/c2ccccc2)c(O)c1CN1CCN(C)CC1` yielded a pIC50 (Acetylcholinesterase [1]) of 4.91 and a logD at 24 h [2] of 1.58.
For `COc1cc(OC)c(C(=O)/C=C/c2ccccc2)c(O)c1CN(C)C`, the pIC50 (Acetylcholinesterase [1]) was 4.73 and the logD at 24 h [2] was 1.61.
Compound `COc1cc(OC)c(C(=O)/C=C/c2ccccc2)c(O)c1CN1CCCCC1` has a pIC50 (Acetylcholinesterase [1]) of 5.38, a logD at 24 h [2] of 1.75 and a pKi (Acetylcholinesterase [3]) of 5.56. It also gave a pKi (Acetylcholinesterase [4]) of 5.34.
Work on `COc1cc(OC)c(C(=O)/C=C/c2ccccc2)c(O)c1CN1CCOCC1` yielded a pIC50 (Acetylcholinesterase [1]) of 3.58 and a logD at 24 h [2] of 1.63.
With `CCN(CC)Cc1c(OC)cc(OC)c(C(=O)/C=C/c2ccccc2)c1O` the pIC50 (Acetylcholinesterase [1]) was 4.82 and the logD at 24 h [2] was 1.69.
With `COc1cc(OC)c(C(=O)/C=C/c2ccccc2)c(O)c1CN1CCCC1` the pIC50 (Acetylcholinesterase [1]) was 4.79 and the logD at 24 h [2] was 1.74.
